What is called Ki is a measure of affinity in units of concentration, obtained from inhibition or displacement.

Experimental findings from ChEMBL document CHEMBL4041515, “Modulating hydrogen-bond basicity within the context of protein-ligand binding: A case study with thrombin inhibitors that reveals a dominating role for desolvation” (Eur J Med Chem, 2017) are described below.

The structures appear in SMILES notation.

The target in this test is Prothrombin (Homo sapiens, UniProt P00734). The experiment in a line: Inhibition of thrombin (unknown origin) using CH3SO2-D-Cha-Gly-Arg-pNA.AcOH as substrate measured every 20 sec for 30 mins in presence of NaCl by UV-Visible spectrophotometric method. The essentials: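 Kinetic chromogenic assay at 25 ± 0.2 °C in 0.02 M Hepes, 0.154 M NaCl (Na⁺ for enzyme activation), final DMSO 6.5 %, pH 7.4 ± 0.05. Thrombin about 8-12 nM final, substrate 100 µM final, inhibitor 0.5-10× preliminary IC50. Enzyme added last to premixed substrate and inhibitor, A405 read. Rates gave dose-response IC50, then Ki via Cheng-Prusoff, and ΔG = RTlnKi.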
Turning to `CCN1CCC[C@H]1C(=O)NCc1ccc(C(=N)N)cc1`, the Ki is 250 µM.
In the case of `N=C(N)c1ccc(CNC(=O)[C@@H]2CCCN2C(N)=O)cc1`, the Ki worked out at 59 µM.
In the case of `CC(=O)N1CCC[C@H]1C(=O)NCc1ccc(C(=N)N)cc1`, the Ki came out at 68 µM.
Next, `CS(=O)(=O)N1CCC[C@H]1C(=O)NCc1ccc(C(=N)N)cc1`: 68 µM; `CC(C)(C)OC(=O)N1CCC[C@H]1C(=O)NCc1ccc(C(=N)N)cc1`: 11.9 µM.
Turning to `N=C(N)c1ccc(CNC(=O)[C@@H]2CCCN2C(=O)OCc2ccccc2)cc1`, the Ki was 4 µM.
Then `N=C(N)c1ccc(CNC(=O)[C@@H]2CCCN2C(=O)NCc2ccccc2)cc1`, with 14.5 µM; and `N=C(N)c1ccc(CNC(=O)[C@@H]2CCCN2C(=O)CCc2ccccc2)cc1`, with 0.72 µM.
Consider `N=C(N)c1ccc(CNC(=O)[C@@H]2CCCN2S(=O)(=O)C(F)(F)F)cc1`, for which the Ki was 7.1 µM.
Then `CC(C)(C)CC(=O)N1CCC[C@H]1C(=O)NCc1ccc(C(=N)N)cc1`, with 4.2 µM; and `N=C(N)c1ccc(CNC(=O)[C@@H]2CCCN2S(N)(=O)=O)cc1`, with 163 µM.
Next, `N=C(N)c1ccc(CNC(=O)[C@@H]2CCCN2C(=O)C(F)F)cc1`: 17.9 µM.
Then `CC(C)(C)NC(=O)N1CCC[C@H]1C(=O)NCc1ccc(C(=N)N)cc1`, with 36 µM.
On to `N=C(N)c1ccc(CNC(=O)[C@@H]2CCCN2C(=O)CF)cc1`, for which the Ki is 44 µM.
Next, `N=C(N)c1ccc(CNC(=O)[C@@H]2CCCN2C(=O)C(F)(F)F)cc1`: 13.5 µM.
